ChEMBL document CHEMBL1765019, “Design, synthesis and biological activity of thiazolidine-4-carboxylic acid derivatives as novel influenza neuraminidase inhibitors” (Bioorg Med Chem, 2011)

Molecular target: Neuraminidase (Influenza A virus, UniProt B4URF0)
Test: Inhibition of influenza A virus neuraminidase assessed as cleavage of MUNANA substrate by fluorescence assay
Outline: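 Screening-kit NA enzyme, not from an avian H5N1 strain, incubated with buffer, substrate and inhibitor at 37 °C. Reaction stopped with stop solution. IC50 taken from percent inhibition plotted against inhibitor concentration; each point in duplicate.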

Question: `O=C(O)[C@@H]1CSC(c2ccccc2)N1C(=O)Cc1ccccc1` (mixture of isomers) was tested. Which IC50 did it give?
Answer: The IC50 was 1.21 µM.

Question: Which IC50 does the source give for `N#Cc1ccc(C2SC[C@@H](C(=O)O)N2C(=O)CN)cc1` (mixture of isomers) here?
Answer: Its IC50 is 0.81 µM.

Question: With `COc1cccc(C2SC[C@@H](C(=O)O)N2C(=O)Cc2ccccc2)c1O` (mixture of isomers) as the molecule, how does the IC50 read?
Answer: Its IC50 is 1.62 µM.

Question: Which IC50 does the source give for `O=C(O)[C@@H]1CSC(c2ccccc2O)N1C(=O)CCl` (mixture of isomers) here?
Answer: Its IC50 is 5.84 µM.

Question: With `COc1cccc(C2SC[C@@H](C(=O)O)N2C(=O)CCl)c1O` (mixture of isomers) as the molecule, how does the IC50 read?
Answer: The IC50 was 7.92 µM.

Question: For `O=C(O)[C@@H]1CSC(c2ccco2)N1` (mixture of isomers), which IC50 is on record?
Answer: Its IC50 is 43.1 µM.

Question: How did the IC50 turn out when `NCC(=O)N1C(c2ccccc2)SC[C@H]1C(=O)O` (mixture of isomers) was run?
Answer: Its IC50 is 0.53 µM.

Question: Which IC50 does the source give for `N#Cc1ccc(C2SC[C@@H](C(=O)O)N2C(=O)CCl)cc1` (mixture of isomers) here?
Answer: The IC50 was 8.64 µM.

Question: `O=C(O)[C@@H]1CSC(c2ccccc2)N1` (mixture of isomers) was tested. Which IC50 did it give?
Answer: Its IC50 is 21.3 µM.

Question: Which IC50 does the source give for `O=C(O)c1ccccc1C1SC[C@@H](C(=O)O)N1C(=O)CCl` (mixture of isomers) here?
Answer: The IC50 was 10.7 µM.

Question: Which IC50 does the source give for `O=C(O)[C@@H]1CSC(c2ccccc2O)N1` (mixture of isomers) here?
Answer: The IC50 was 20.2 µM.

Question: For `O=C(O)[C@@H]1CSC(c2ccccc2[N+](=O)[O-])N1C(=O)Cc1ccccc1` (mixture of isomers), which IC50 is on record?
Answer: Its IC50 is 1.87 µM.

Question: How did the IC50 turn out when `NCC(=O)N1C(c2ccccc2[N+](=O)[O-])SC[C@H]1C(=O)O` (mixture of isomers) was run?
Answer: The IC50 was 1.02 µM.

Question: How did the IC50 turn out when `O=C(O)c1ccccc1C1SC[C@@H](C(=O)O)N1C(=O)Cc1ccccc1` (mixture of isomers) was run?
Answer: Its IC50 is 1.92 µM.

Question: Which IC50 does the source give for `O=C(O)[C@@H]1CSC(c2ccccc2)N1C(=O)CCl` (mixture of isomers) here?
Answer: Its IC50 is 7.53 µM.

Question: `COc1cccc(C2N[C@H](C(=O)O)CS2)c1O` (mixture of isomers) was tested. Which IC50 did it give?
Answer: The IC50 was 12.3 µM.

Question: `O=C(O)[C@@H]1CSC(c2ccco2)N1C(=O)CCl` (mixture of isomers) was tested. Which IC50 did it give?
Answer: The IC50 was 12.9 µM.

Question: Which IC50 does the source give for `O=C(O)[C@@H]1CSC(c2ccccc2O)N1C(=O)Cc1ccccc1` (mixture of isomers) here?
Answer: The IC50 was 0.65 µM.

Question: `O=C(O)[C@@H]1CSC(c2ccccc2[N+](=O)[O-])N1` (mixture of isomers) was tested. Which IC50 did it give?
Answer: The IC50 was 22.5 µM.

Question: For `N#Cc1ccc(C2N[C@H](C(=O)O)CS2)cc1` (mixture of isomers), which IC50 is on record?
Answer: The IC50 was 23.4 µM.

Question: For `O=C(O)c1ccccc1C1N[C@H](C(=O)O)CS1` (mixture of isomers), which IC50 is on record?
Answer: Its IC50 is 18.1 µM.

Question: Which IC50 does the source give for `O=C(O)[C@@H]1CSC(c2ccccc2[N+](=O)[O-])N1C(=O)CCl` (mixture of isomers) here?
Answer: The IC50 was 7.65 µM.

Question: With `O=C(O)[C@@H]1CSC(c2ccco2)N1C(=O)Cc1ccccc1` (mixture of isomers) as the molecule, how does the IC50 read?
Answer: Its IC50 is 2.89 µM.

Question: With `NCC(=O)N1C(c2ccco2)SC[C@H]1C(=O)O` (mixture of isomers) as the molecule, how does the IC50 read?
Answer: The IC50 was 0.98 µM.

Question: With `N#Cc1ccc(C2SC[C@@H](C(=O)O)N2C(=O)Cc2ccccc2)cc1` (mixture of isomers) as the molecule, how does the IC50 read?
Answer: The IC50 was 2.47 µM.

Question: For `NCC(=O)N1C(c2ccccc2O)SC[C@H]1C(=O)O` (mixture of isomers), which IC50 is on record?
Answer: The IC50 was 0.21 µM.

Question: With `COc1cccc(C2SC[C@@H](C(=O)O)N2C(=O)CN)c1O` (mixture of isomers) as the molecule, how does the IC50 read?
Answer: The IC50 was 0.14 µM.

Question: How did the IC50 turn out when `NCC(=O)N1C(c2ccccc2C(=O)O)SC[C@H]1C(=O)O` (mixture of isomers) was run?
Answer: Its IC50 is 0.28 µM.
